Assay [1] concerns Rattus norvegicus. Kind of assay: The percent fall in systolic blood pressure at 1.5 / 4 hr after peroral administration of 50 mg/kg in DOCA/saline hypertensive rats at 24 hr; Non significant. Type of assay: functional, organism-based. On the set-up: dose 50 mg/kg. To be noted: Artery, at 50 mg/kg.
Assay [2] deals with Rattus norvegicus. The experiment in a line: The percent fall in systolic blood pressure at 1.5 / 4 hr after peroral administration of 50 mg/kg in DOCA/saline hypertensive rats at 2 hr; Non significant. To be noted: Artery, at 50 mg/kg. On the set-up: dose 50 mg/kg. Type of assay: functional, organism-based.
The subject of assay [3] is Rattus norvegicus. The experiment in a line: Percent fall in systolic blood pressure at 1.5 / 4 hr after peroral administration of 50 mg/kg in DOCA/saline hypertensive rats at 6 h; Non significant. Format: functional, organism-based. The arrangement: dose 50 mg/kg. To be noted: Artery, at 50 mg/kg.
The test system of assay [4] is Rattus norvegicus. The experiment in a line: Starting systolic blood pressure at dose of 50 mg/kg in rat. Type of assay: functional, Artery. The method in brief:
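Mean systolic blood pressure before dosing for each group of four DOCA/saline hypertensive rats given 50 mg/kg orally. It indicates how far hypertension was established.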

Assay [5] deals with Rattus norvegicus. Kind of assay: The percent fall in systolic blood pressure at 1.5 / 4 h after peroral administration of 50 mg/kg in DOCA/saline hypertensive rats at 2 hr. To be noted: route oral. Format: functional, Artery.

From ChEMBL document CHEMBL1121617, “Antihypertensive ureidopiperidines” (1980) come the findings set out here.

As for `O=C(NC(=O)c1ccccc1)NC1CCN(CC(O)C2COc3ccccc3O2)CC1` (stereo in doubt; 28) [listing 1 of 2 here], the Fall entry with Rattus norvegicus [1], in the assay on Rattus norvegicus [2] and with Rattus norvegicus [3] was “Not significant” throughout.

As to `O=C(NC(=O)c1ccccc1)NC1CCN(CCc2ccccc2)CC1`, the Fall entry in the assay on Rattus norvegicus [1], in the assay on Rattus norvegicus [2] and with Rattus norvegicus [3] was “Not significant” throughout. Also, in the assay with Rattus norvegicus [4], the SP stood at 180 mmHg.

On to `O=C(NC(=O)c1cccs1)NC1CCN(CCCC(=O)c2c[nH]c3ccccc23)CC1`, for which the Fall result in the assay on Rattus norvegicus [1], with Rattus norvegicus [2] and in the assay on Rattus norvegicus [3] was “Not significant” throughout. The same compound showed an SP in the assay with Rattus norvegicus [4] of 181 mmHg.

`O=C(Nc1ccccc1)NC1CCN(CC(O)COc2cccc3ccccc23)CC1` (stereo not given): the Fall result with Rattus norvegicus [1], in the assay on Rattus norvegicus [2] and with Rattus norvegicus [3] was “Not significant” in each case. In the assay on Rattus norvegicus [4], this compound showed an SP of 170 mmHg.

For `COc1ccc(C(=O)NC(=O)NC2CCN(CC(O)C3COc4ccccc4O3)CC2)cc1` (stereo not given), the Fall entry with Rattus norvegicus [1], in the assay on Rattus norvegicus [2] and with Rattus norvegicus [3] was “Not significant” each time. In addition, the SP with Rattus norvegicus [4] was 165 mmHg.

Regarding `CN(C(=O)NC(=O)c1ccccc1)C1CCN(CCc2c[nH]c3ccccc23)CC1`, the results for the Fall result with Rattus norvegicus [1], in the assay on Rattus norvegicus [5] and with Rattus norvegicus [3] were “Not significant”, 40% and “Not significant”, respectively. Moreover, the SP in the assay with Rattus norvegicus [4] amounted to 186 mmHg.

Consider `O=C(NC1CCCCC1)NC1CCN(CC(O)C2COc3ccccc3O2)CC1` (stereo not given), for which the Fall entry with Rattus norvegicus [1] is “Not significant”; with Rattus norvegicus [5], 26%; with Rattus norvegicus [3], “Not significant”. The compound also came in with an SP in the assay on Rattus norvegicus [4] of 172 mmHg.

As to `O=C(NC(=O)c1ccccc1)NC1CCN(CC(O)C2COc3ccccc3O2)CC1` (stereo in doubt; 29) [listing 1 of 2 here], the SP in the assay on Rattus norvegicus [4] (50 mg/kg) worked out at 178 mmHg.

As for `O=C(Nc1ccccc1)NC1CCN(CC(O)C2COc3ccccc3O2)CC1` (stereo in doubt; 30) [listing 1 of 2 here], the Fall result with Rattus norvegicus [1], in the assay on Rattus norvegicus [2] and in the assay on Rattus norvegicus [3] was “Not significant” throughout.

For the compound `O=C(NC(=O)c1ccccc1)NC1CCN(CC(O)COc2cccc3ccccc23)CC1` (stereo not given), the Fall entry in the assay with Rattus norvegicus [1], in the assay with Rattus norvegicus [2] and in the assay on Rattus norvegicus [3] was “Not significant” each time. The compound further registered an SP in the assay with Rattus norvegicus [4] of 185 mmHg.

As for `COc1ccc(C(=O)NC(=O)NC2CCN(CC(O)COc3ccccc3OC)CC2)cc1` (stereo not given), the Fall entry in the assay with Rattus norvegicus [1], in the assay on Rattus norvegicus [2] and with Rattus norvegicus [3] was “Not significant” in each case. Besides, the SP with Rattus norvegicus [4] came to 162 mmHg.

Take `O=C(NC(=O)c1ccccc1)NC1CCN(CC(O)c2ccccc2)CC1` (stereo not given): the Fall entry with Rattus norvegicus [1] was “Not significant”; in the assay on Rattus norvegicus [5] it was 21%; in the assay on Rattus norvegicus [3] it was “Not significant”. The compound further had an SP in the assay with Rattus norvegicus [4] of 182 mmHg.

As for `COc1ccccc1OCC(O)CN1CCC(NC(=O)NC(=O)c2ccc(F)cc2)CC1` (stereo not given), the Fall result with Rattus norvegicus [1], with Rattus norvegicus [2] and with Rattus norvegicus [3] was “Not significant” each time. This compound displayed an SP with Rattus norvegicus [4] of 196 mmHg.

For `O=C(NC(=O)c1ccccc1)NC1CCN(CC(=O)C2COc3ccccc3O2)CC1` (stereo not given), the Fall entry with Rattus norvegicus [1], in the assay with Rattus norvegicus [2] and in the assay with Rattus norvegicus [3] was “Not significant” throughout. Also, in the assay with Rattus norvegicus [4], the SP came out at 181 mmHg.

On to `CC(=O)Nc1ccc(OCC(O)CN2CCC(NC(=O)NC(=O)c3ccccc3)CC2)cc1` (stereo not given), for which the Fall entry in the assay with Rattus norvegicus [1], in the assay with Rattus norvegicus [2] and in the assay on Rattus norvegicus [3] was “Not significant” throughout. In the assay with Rattus norvegicus [4], this compound registered an SP of 179 mmHg.

As to `CN(/C(S)=N/c1ccccc1)C1CCN(CCc2c[nH]c3ccccc23)CC1`, the Fall result in the assay with Rattus norvegicus [1], in the assay with Rattus norvegicus [2] and in the assay with Rattus norvegicus [3] was “Not significant” throughout. Moreover, the SP with Rattus norvegicus [4] amounted to 172 mmHg.

Take `O=C(NC(=O)c1cccs1)NC1CCN(CCCC(=O)c2ccccc2)CC1`: the Fall entry in the assay on Rattus norvegicus [1] is “Not significant”; in the assay on Rattus norvegicus [5], 30%; with Rattus norvegicus [3] it was “Not significant”. Further, the SP with Rattus norvegicus [4] is reported as 190 mmHg.

For the compound `O=C(Nc1ccccc1)NC1CCN(CCCC(=O)c2c[nH]c3ccccc23)CC1`, the Fall entry in the assay with Rattus norvegicus [1], in the assay on Rattus norvegicus [2] and in the assay with Rattus norvegicus [3] was “Not significant” each time. In addition, the SP with Rattus norvegicus [4] stood at 187 mmHg.

As to `N/C(S)=N/C1CCN(CCc2c[nH]c3ccccc23)CC1`, the Fall result is “Not significant” in the assay with Rattus norvegicus [1], 20% with Rattus norvegicus [5] and “Not significant” in the assay on Rattus norvegicus [3]. The same compound displayed an SP in the assay with Rattus norvegicus [4] of 189 mmHg.

Consider `COc1ccccc1OCC(O)CN1CCC(NC(=O)NC(=O)c2ccccc2)CC1` (stereo not given), for which the figures for the Fall entry with Rattus norvegicus [1], with Rattus norvegicus [5] and with Rattus norvegicus [3] were “Not significant”, 17% and “Not significant”, respectively. The SP in the assay with Rattus norvegicus [4] was found to be 189 mmHg.

`COc1ccc(NC(=O)NC2CCN(CC(O)C3COc4ccccc4O3)CC2)cc1` (stereo not given): the Fall result is “Not significant” with Rattus norvegicus [1], 17% with Rattus norvegicus [5] and “Not significant” with Rattus norvegicus [3]. The same compound showed an SP in the assay on Rattus norvegicus [4] of 190 mmHg.

The compound `O=C(NC(=O)c1ccccc1)NC1CCN(CC(O)C2COc3ccccc3O2)CC1` (stereo in doubt; 28) [listing 2 of 2 here] registered an SP in the assay on Rattus norvegicus [4] (50 mg/kg) of 174 mmHg.

Turning to `N=C(NC(=O)c1ccccc1)NC1CCN(CCCC(=O)c2ccccc2)CC1`, the Fall entry with Rattus norvegicus [1], with Rattus norvegicus [2] and with Rattus norvegicus [3] was “Not significant” in each case. In addition, the SP in the assay on Rattus norvegicus [4] is given as 188 mmHg.

In the case of `O=C(NC(=O)c1ccccc1)NC1CCN(CC(O)C2COc3ccccc3O2)CC1` (stereo in doubt; 29) [listing 2 of 2 here], the Fall entry in the assay with Rattus norvegicus [1], in the assay on Rattus norvegicus [2] and in the assay with Rattus norvegicus [3] was “Not significant” throughout.

Consider `O=C(NC1CCCCC1)NC1CCN(CCc2c[nH]c3ccccc23)CC1`, for which the results for the Fall entry in the assay with Rattus norvegicus [1], in the assay on Rattus norvegicus [5] and in the assay with Rattus norvegicus [3] were “Not significant”, 15% and “Not significant”, respectively. The compound also gave an SP in the assay on Rattus norvegicus [4] of 176 mmHg.

As for `O=C(NC(=S)NC1CCN(CCc2c[nH]c3ccccc23)CC1)c1ccccc1`, the Fall entry in the assay with Rattus norvegicus [1], in the assay on Rattus norvegicus [2] and in the assay with Rattus norvegicus [3] was “Not significant” throughout. Further, the SP with Rattus norvegicus [4] is recorded as 200 mmHg.

With `N=C(NC(=O)c1ccccc1)NC1CCN(CCc2c[nH]c3ccccc23)CC1`, the Fall result in the assay on Rattus norvegicus [1], in the assay with Rattus norvegicus [2] and in the assay with Rattus norvegicus [3] was “Not significant” each time. In the assay on Rattus norvegicus [4], the SP was 165 mmHg.

In turn, `O=C(Nc1ccccc1)NC1CCN(CC(O)C2COc3ccccc3O2)CC1` (stereo in doubt; 30) [listing 2 of 2 here] displayed an SP in the assay on Rattus norvegicus [4] (50 mg/kg) of 182 mmHg.

Consider `O=C(Nc1ccc(Cl)cc1)NC1CCN(CC(O)C2COc3ccccc3O2)CC1` (stereo not given), for which the Fall entry in the assay with Rattus norvegicus [1], with Rattus norvegicus [2] and in the assay with Rattus norvegicus [3] was “Not significant” throughout. In the assay on Rattus norvegicus [4], the SP was 178 mmHg.

In the case of `O=C(NC(=O)c1ccccc1)NC1CCN(CC(=O)c2c[nH]c3ccccc23)CC1`, the Fall result with Rattus norvegicus [1], with Rattus norvegicus [2] and in the assay on Rattus norvegicus [3] was “Not significant” throughout. The compound also had an SP with Rattus norvegicus [4] of 178 mmHg.

In the case of `O=C(Nc1ccccc1)NC1CCN(CC(O)C2COc3ccccc3O2)CC1` (stereo in doubt; 31) [listing 1 of 2 here], the Fall in the assay on Rattus norvegicus [5] was determined as 35%. Besides, the SP in the assay with Rattus norvegicus [4] (50 mg/kg) was 171 mmHg.

Regarding `O=C(NC(=O)c1ccccc1)NC1CCN(CC(=O)c2ccccc2)CC1`, the Fall entry was “Not significant” with Rattus norvegicus [1], -23% in the assay with Rattus norvegicus [5] and “Not significant” in the assay on Rattus norvegicus [3]. Moreover, the SP in the assay on Rattus norvegicus [4] turned out to be 166 mmHg.

As for `OC(CN1CCC(/N=C(\S)Nc2ccccc2)CC1)C1COc2ccccc2O1` (stereo not given), the Fall result in the assay with Rattus norvegicus [1] is “Not significant”; in the assay with Rattus norvegicus [5], 26%; in the assay with Rattus norvegicus [3] it was “Not significant”. For the same compound, the SP with Rattus norvegicus [4] worked out at 182 mmHg.

As for `O=C(NC(=S)NC1CCN(CC(O)C2COc3ccccc3O2)CC1)c1ccc(Cl)cc1` (stereo not given), the Fall entry with Rattus norvegicus [1], in the assay on Rattus norvegicus [2] and in the assay with Rattus norvegicus [3] was “Not significant” in each case. Besides, the SP in the assay with Rattus norvegicus [4] was found to be 175 mmHg.

In the case of `CCN(C(=O)Nc1ccccc1)C1CCN(CCc2c[nH]c3ccccc23)CC1`, the Fall entry in the assay on Rattus norvegicus [1], with Rattus norvegicus [2] and with Rattus norvegicus [3] was “Not significant” in each case. For the same compound, the SP in the assay with Rattus norvegicus [4] came to 170 mmHg.

Consider `O=C(NC(=O)c1ccccc1)NC1CCN(CCCc2c[nH]c3ccccc23)CC1`, for which the Fall result with Rattus norvegicus [1], with Rattus norvegicus [2] and with Rattus norvegicus [3] was “Not significant” each time. Further, in the assay with Rattus norvegicus [4], the SP was found to be 191 mmHg.

Turning to `O=C(NC(=O)c1ccc(F)cc1)NC1CCN(CC(O)C2COc3ccccc3O2)CC1` (stereo not given), the Fall result in the assay on Rattus norvegicus [1] is “Not significant”; in the assay on Rattus norvegicus [5], 17%; in the assay on Rattus norvegicus [3] it was “Not significant”. The SP with Rattus norvegicus [4] amounted to 183 mmHg.

Consider `O=C(NC(=O)c1ccccc1)NC1CCN(CCCC(=O)c2c[nH]c3ccccc23)CC1`, for which the figures for the Fall result with Rattus norvegicus [1], in the assay with Rattus norvegicus [5] and in the assay with Rattus norvegicus [3] were “Not significant”, 16% and “Not significant”, respectively. The compound also returned an SP in the assay with Rattus norvegicus [4] of 187 mmHg.

`O=C(Nc1ccccc1)NC1CCN(CC(O)C2COc3ccccc3O2)CC1` (stereo in doubt; 31) [listing 2 of 2 here]: the Fall entry with Rattus norvegicus [1] and in the assay on Rattus norvegicus [3] was “Not significant” in each case.
